The source of these data is ChEMBL document CHEMBL4368918, “Structure-Based Design of Inhibitors Selective for Human Proteasome β2c or β2i Subunits” (J Med Chem, 2019).

Each structure is given as a SMILES string. The source made the active and inactive calls. The calls are words filed in the database; no cut-off is given here.

For the first assay, the species on record is Homo sapiens. Nature of the assay: Selectivity ratio of IC50 for 20S immunoproteasome beta 1 in human Raji cell lysates to IC50 for 20S constitutive proteasome beta 2 trypsin-like activity in human Raji cells. Format: cell-based.
Details: not given
Regarding `CC(C)C[C@H](NC(=O)[C@H](Cc1ccccc1)N=[N+]=[N-])C(=O)NCC(=O)N[C@H](/C=C/S(C)(=O)=O)Cc1ccc(CN)cc1`, the Ratio IC50 was > 2200.

A further assay is filed under the species Homo sapiens. Put plainly: Selectivity ratio of IC50 for 20S immunoproteasome beta 5 in human Raji cell lysates to IC50 for 20S constitutive proteasome beta 2 trypsin-like activity in human Raji cells. Format: cell-based.
Details: not given
Turning to `CC(C)C[C@H](NC(=O)[C@H](Cc1ccccc1)N=[N+]=[N-])C(=O)NCC(=O)N[C@H](/C=C/S(C)(=O)=O)Cc1ccc(CN)cc1`, the Ratio IC50 worked out at 187.

For a further assay, the target named is T1, Proteasome Macropain subunit MB1 (Homo sapiens, UniProt P28074).
T1 sequence (P28074 whole entry): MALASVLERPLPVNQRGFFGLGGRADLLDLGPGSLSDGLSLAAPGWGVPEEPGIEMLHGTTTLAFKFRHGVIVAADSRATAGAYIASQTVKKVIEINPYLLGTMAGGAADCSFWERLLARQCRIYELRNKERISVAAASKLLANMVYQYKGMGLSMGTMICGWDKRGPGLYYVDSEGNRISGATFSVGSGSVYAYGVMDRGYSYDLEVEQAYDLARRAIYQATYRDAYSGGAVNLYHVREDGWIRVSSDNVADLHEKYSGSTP
Put plainly: Inhibition of 20S constitutive proteasome beta 5 chymotrypsin-like activity in human Raji cell lysates after 1 hr by competitive ABPP assay. Format: subcellular, Lysate.
Details: not given
`CC(C)C[C@H](NC(=O)[C@H](Cc1ccccc1)N=[N+]=[N-])C(=O)NCC(=O)N[C@H](/C=C/S(C)(=O)=O)Cc1ccc(CN)cc1` showed an IC50 of 8.6 µM. In other words, the single-digit micromolar range.

The target of the next assay is T2, Proteasome subunit beta type-6 (Homo sapiens, UniProt P28072).
T2 sequence (P28072 whole entry): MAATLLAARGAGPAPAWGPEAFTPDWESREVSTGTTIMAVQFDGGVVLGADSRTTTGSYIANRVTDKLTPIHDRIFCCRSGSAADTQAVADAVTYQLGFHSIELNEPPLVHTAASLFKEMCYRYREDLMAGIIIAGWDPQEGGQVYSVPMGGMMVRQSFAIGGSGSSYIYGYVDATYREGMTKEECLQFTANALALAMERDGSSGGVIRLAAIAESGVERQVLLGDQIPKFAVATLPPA
Put plainly: Inhibition of 20S constitutive proteasome beta 1 caspase-like activity in human Raji cell lysates after 1 hr by competitive ABPP assay. Format: subcellular, Lysate.
Details: not given
The method in brief: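 Raji cells were sonicated in 3 volumes of Tris pH 7.5 lysis buffer containing DTT, MgCl₂, sucrose, 2 mM ATP and 0.05% digitonin. Lysate (5 μg protein, in buffer with 2 mM ATP and glycerol) was preincubated with inhibitor for 1 h at 37 °C, then with a cocktail of three fluorescent ABPs for 1 h. In-gel fluorescence densitometry was normalized to mock. IC50 came from the mean of three experiments.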
In the case of `CC(C)C[C@H](NC(=O)[C@H](Cc1ccccc1)N=[N+]=[N-])C(=O)NCC(=O)N[C@H](/C=C/S(C)(=O)=O)Cc1ccc(CN)cc1`, the half-inhibitory concentration (IC50) was > 100 µM.

The next assay addresses T3, Proteasome subunit beta type-9 (Homo sapiens, UniProt P28065).
T3 sequence (P28065 whole entry): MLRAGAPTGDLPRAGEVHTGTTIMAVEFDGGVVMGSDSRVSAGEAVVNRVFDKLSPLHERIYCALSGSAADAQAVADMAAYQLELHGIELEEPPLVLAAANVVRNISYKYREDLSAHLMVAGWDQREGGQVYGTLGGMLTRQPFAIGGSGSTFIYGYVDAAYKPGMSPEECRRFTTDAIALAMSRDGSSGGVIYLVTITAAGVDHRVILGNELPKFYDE
Put plainly: Inhibition of 20S immunoproteasome beta 1 in human RPMI8226 cell lysates after 1 hr by coomassie brilliant blue staining-based fluorescence assay. Format: subcellular, Lysate.
Details: not given
The procedure, abridged: (§1)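 Living RPMI-8226 cells were grown in RPMI-1640 with 10% FCS. Cells at (5–8)×10⁵ cells/mL were exposed to inhibitor for 1 h at 37 °C, washed in PBS and lysed on ice for 1 h in digitonin/ATP buffer. Residual activity was read by cocktail-ABP labeling, SDS-PAGE and fluorescence densitometry relative to mock, with Coomassie staining correcting for loading. IC50 came from three independent experiments.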
`CC(C)C[C@H](NC(=O)[C@H](Cc1ccccc1)N=[N+]=[N-])C(=O)NCC(=O)N[C@H](/C=C/S(C)(=O)=O)Cc1ccc(CN)cc1`: the concentration for half-maximal inhibition (IC50) is > 10 µM.

The next assay concerns the target T4, Proteasome subunit beta type-10 (Homo sapiens, UniProt P40306).
T4 sequence (P40306 whole entry): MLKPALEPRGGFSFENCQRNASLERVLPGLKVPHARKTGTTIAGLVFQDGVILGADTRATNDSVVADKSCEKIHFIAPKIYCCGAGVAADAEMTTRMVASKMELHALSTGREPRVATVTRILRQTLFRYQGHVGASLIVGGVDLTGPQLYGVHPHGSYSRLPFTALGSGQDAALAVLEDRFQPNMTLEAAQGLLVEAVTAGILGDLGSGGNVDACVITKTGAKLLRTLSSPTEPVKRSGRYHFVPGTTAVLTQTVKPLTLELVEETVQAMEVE
Put plainly: Inhibition of 20S immunoproteasome beta 2 in human RPMI8226 cell lysates after 1 hr by coomassie brilliant blue staining-based fluorescence assay. Format: subcellular, Lysate.
Details: not given
With `CC(C)C[C@H](NC(=O)[C@H](Cc1ccccc1)N=[N+]=[N-])C(=O)NCC(=O)N[C@H](/C=C/S(C)(=O)=O)Cc1ccc(CN)cc1`, the IC50 is > 10 µM.

Another assay is filed under the species Homo sapiens. Put plainly: Selectivity ratio of IC50 for 20S constitutive proteasome beta 1 caspase-like activity in human Raji cell lysates to IC50 for 20S constitutive proteasome beta 2 trypsin-like activity in human Raji cells. Format: cell-based.
Details: not given
Take `CC(C)C[C@H](NC(=O)[C@H](Cc1ccccc1)N=[N+]=[N-])C(=O)NCC(=O)N[C@H](/C=C/S(C)(=O)=O)Cc1ccc(CN)cc1`: the Ratio IC50 was > 2200.

The target of a further assay is T1, Proteasome Macropain subunit MB1. Nature of the assay: Inhibition of 20S constitutive proteasome beta 5 chymotrypsin-like activity in human RPMI8226 cell lysates after 1 hr by coomassie brilliant blue staining-based fluorescence assay. Format: subcellular, Lysate.
Details: not given
The method in brief: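 Cells at (5–8)×10⁵ cells/mL were exposed to inhibitor for 1 h at 37 °C, washed in PBS and lysed on ice for 1 h in digitonin/ATP buffer. Residual activity was read by cocktail-ABP labeling, SDS-PAGE and fluorescence densitometry relative to mock, with Coomassie staining correcting for loading. IC50 came from three independent experiments.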
As for `CC(C)C[C@H](NC(=O)[C@H](Cc1ccccc1)N=[N+]=[N-])C(=O)NCC(=O)N[C@H](/C=C/S(C)(=O)=O)Cc1ccc(CN)cc1`, the concentration for half-maximal inhibition (IC50) is > 10 µM.

For a further assay, the species on record is Homo sapiens. Nature of the assay: Selectivity ratio of IC50 for 20S constitutive proteasome beta 5 chymotrypsin-like activity in human Raji cell lysates to IC50 for 20S constitutive proteasome beta 2 trypsin-like activity in human Raji cells. Format: cell-based.
Details: not given
As for `CC(C)C[C@H](NC(=O)[C@H](Cc1ccccc1)N=[N+]=[N-])C(=O)NCC(=O)N[C@H](/C=C/S(C)(=O)=O)Cc1ccc(CN)cc1`, the Ratio IC50 was 276.

The target of a further assay is T5, Proteasome subunit beta type-8 (Homo sapiens, UniProt P28062).
T5 sequence (P28062 whole entry): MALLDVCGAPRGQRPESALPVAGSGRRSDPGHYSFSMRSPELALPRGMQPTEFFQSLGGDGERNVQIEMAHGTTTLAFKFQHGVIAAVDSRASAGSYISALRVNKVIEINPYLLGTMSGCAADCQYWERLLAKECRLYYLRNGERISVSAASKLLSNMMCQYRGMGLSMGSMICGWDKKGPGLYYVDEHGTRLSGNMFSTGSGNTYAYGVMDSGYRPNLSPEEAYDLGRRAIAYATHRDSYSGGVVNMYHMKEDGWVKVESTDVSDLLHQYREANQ
Put plainly: Inhibition of 20S immunoproteasome beta 5 in human RPMI8226 cell lysates after 1 hr by coomassie brilliant blue staining-based fluorescence assay.
Details: not given
Format: subcellular, Lysate. The method in brief: as §1
For the molecule `CC(C)C[C@H](NC(=O)[C@H](Cc1ccccc1)N=[N+]=[N-])C(=O)NCC(=O)N[C@H](/C=C/S(C)(=O)=O)Cc1ccc(CN)cc1`, the IC50 is > 10 µM.

Another assay is filed under the species Homo sapiens. Put plainly: Selectivity ratio of IC50 for 20S immunoproteasome beta 2 (unknown origin) to IC50 for 20S constitutive proteasome beta 2 trypsin-like activity (unknown origin).
Details: not given
Consider `CC(C)C[C@H](NC(=O)[C@H](Cc1ccccc1)N=[N+]=[N-])C(=O)NCC(=O)N[C@H](/C=C/S(C)(=O)=O)Cc1ccc(CN)cc1`, for which the Ratio IC50 turned out to be 224.

For the next assay, the target named is T6, Proteasome subunit beta type-10 (Homo sapiens) (UniProt P40306).
T6 sequence (whole entry): T4 sequence (P40306 whole entry)
Put plainly: Binding affinity to 20S immunoproteasome beta 2 in human Raji cell lysates at 3 uM by ABPP assay. The following applies: Lysate. Format: subcellular. The procedure, abridged: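 Raji lysate (5 μg total protein, Tris pH 7.5, DTT, MgCl₂, glycerol, 2 mM ATP) was labeled with the BODIPY(FL) probe for 1 h at 37 °C. […] The wet gel was scanned at Cy2 settings.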
Regarding `CC1=CC(C)=N/C1=C(/CCCCc1cn(CCOc2ccc(C[C@H](NC(=O)[C@H](C)NC(=O)CN3CCOCC3)C(=O)N[C@@H](CC3CCCC4CCCCC43)C(=O)[C@@]3(C)CO3)cc2)nn1)c1c(C)cc(C)n1B(F)F` (stereo partly drawn), the outcome was Active.

The target of the next assay is T4, Proteasome subunit beta type-10. Put plainly: Inhibition of 20S immunoproteasome beta 2 (unknown origin) by cell based ABPP assay.
Details: not given
The procedure, abridged:
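Living RPMI-8226 cells, (5–8) ×10^5 cells/mL, exposed to inhibitor 1 h at 37 °C, washed, lysed in digitonin buffer 1 h on ice; residual activity labelled with cocktail ABPs, SDS-PAGE in-gel fluorescence, bands divided by mock, Coomassie staining to correct loading. IC50 from mean of three independent experiments.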
For `CC(C)C[C@H](NC(=O)[C@H](Cc1ccccc1)N=[N+]=[N-])C(=O)NCC(=O)N[C@H](/C=C/S(C)(=O)=O)Cc1ccc(CN)cc1`, inhibition was half-maximal at 5.9 µM (IC50).

For the next assay, the target named is T7, Proteasome subunit beta type-7 (Homo sapiens, UniProt Q99436).
T7 sequence (Q99436 whole entry): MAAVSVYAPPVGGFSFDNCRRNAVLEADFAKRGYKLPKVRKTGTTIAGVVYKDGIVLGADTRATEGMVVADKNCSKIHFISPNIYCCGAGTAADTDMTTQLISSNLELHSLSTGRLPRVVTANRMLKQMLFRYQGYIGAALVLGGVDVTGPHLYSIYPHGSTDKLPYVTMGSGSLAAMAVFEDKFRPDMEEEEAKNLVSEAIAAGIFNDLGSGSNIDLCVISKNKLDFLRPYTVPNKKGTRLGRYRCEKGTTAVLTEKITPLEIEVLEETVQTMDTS
Put plainly: Inhibition of 20S constitutive proteasome beta 2 trypsin-like activity in human RPMI8226 cell lysates after 1 hr by coomassie brilliant blue staining-based fluorescence assay. Format: subcellular, Lysate.
Details: not given
As to `CC(C)C[C@H](NC(=O)[C@H](Cc1ccccc1)N=[N+]=[N-])C(=O)NCC(=O)N[C@H](/C=C/S(C)(=O)=O)Cc1ccc(CN)cc1`, the IC50 was > 10 µM.

The next assay concerns the target T3, Proteasome subunit beta type-9. Nature of the assay: Inhibition of 20S immunoproteasome beta 1 in human Raji cell lysates after 1 hr by competitive ABPP assay. Format: subcellular, Lysate.
Details: not given
The procedure, abridged: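 Raji cells were sonicated in 3 volumes of Tris pH 7.5 lysis buffer containing DTT, MgCl₂, sucrose, 2 mM ATP and 0.05% digitonin. Lysate (5 μg protein, in buffer with 2 mM ATP and glycerol) was preincubated with inhibitor for 1 h at 37 °C, then with a cocktail of three fluorescent ABPs for 1 h. […] In-gel fluorescence densitometry was normalized to mock. IC50 came from the mean of three experiments.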
In the case of `CC(C)C[C@H](NC(=O)[C@H](Cc1ccccc1)N=[N+]=[N-])C(=O)NCC(=O)N[C@H](/C=C/S(C)(=O)=O)Cc1ccc(CN)cc1`, the IC50 is > 100 µM.

The next assay has as its target T4, Proteasome subunit beta type-10. Nature of the assay: Inhibition of 20S immunoproteasome beta 2 in human Raji cell lysates after 1 hr by competitive ABPP assay. Format: subcellular, Lysate.
Details: not given
As to `CC(C)C[C@H](NC(=O)[C@H](Cc1ccccc1)N=[N+]=[N-])C(=O)NCC(=O)N[C@H](/C=C/S(C)(=O)=O)Cc1ccc(CN)cc1`, the IC50 stood at 2500 nM.

For another assay, the species on record is Homo sapiens. Put plainly: Selectivity ratio of IC50 for 20S immunoproteasome beta 2 in human Raji cell lysates to IC50 for 20S constitutive proteasome beta 2 trypsin-like activity in human Raji cells. Format: cell-based.
Details: not given
With `CC(C)C[C@H](NC(=O)[C@H](Cc1ccccc1)N=[N+]=[N-])C(=O)NCC(=O)N[C@H](/C=C/S(C)(=O)=O)Cc1ccc(CN)cc1`, the Ratio IC50 is 54.

The next assay has as its target T5, Proteasome subunit beta type-8. Nature of the assay: Inhibition of 20S immunoproteasome beta 5 in human Raji cell lysates after 1 hr by competitive ABPP assay. Format: subcellular, Lysate.
Details: not given
As for `CC(C)C[C@H](NC(=O)[C@H](Cc1ccccc1)N=[N+]=[N-])C(=O)NCC(=O)N[C@H](/C=C/S(C)(=O)=O)Cc1ccc(CN)cc1`, the concentration for half-maximal inhibition (IC50) worked out at 12.7 µM. This lies in the double-digit micromolar range.
